ChEMBL document CHEMBL1154166, “Crystallographic study of a novel subnanomolar inhibitor provides insight on the binding interactions of alkenyldiarylmethanes with human immunodeficiency virus-1 reverse transcriptase” (J Med Chem, 2009)

How the values were obtained:
[1] = molecular target: Human immunodeficiency virus type 1 reverse transcriptase (Human immunodeficiency virus 1, UniProt Q72547); test: Inhibition of HIV1 reverse transcriptase p66/p51 using poly(rC)-oligo)dG) as template
Summary of the method: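 Purified recombinant HIV-1 RT p66/51 heterodimer; poly(rC)·oligo(dG) homopolymer template/primer; activity measured as 32P-labeled […] incorporated into nascent DNA across increasing inhibitor concentrations; IC50 derived.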

[2] = tested on: Human immunodeficiency virus 1; test: Antiviral activity against HIV1 RF infected in human CEM-SS cells assessed as inhibition of virus-induced cytopathic effect by XTT assay; assay type: functional, organism-based; settings: Human immunodeficiency virus 1, RF
Summary of the method: (§1)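 XTT cytoprotection readout in CEM-SS cells infected with HIV-1 RF or with HIV-1 NL4-3 carrying RT K103N or Y181C. EC50 is the concentration giving 50% inhibition of virus-induced cytopathic effect.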

[3] = tested on: Human immunodeficiency virus 1; test: Antiviral activity against HIV1 3B infected in human MT4 cells assessed as inhibition of virus-induced cytopathic effect by MTT assay; assay type: functional, organism-based; settings: Human immunodeficiency virus 1, 3B
Summary of the method: (§2)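 Infected MT-4 cells (HIV-1 IIIB or HIV-2 ROD), protection from viral cytopathic effect read by MTT assay; EC50 = concentration giving 50% inhibition of cytopathic effect. CC50 from mock-infected MT-4 cells.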

[4] = tested on: Human immunodeficiency virus 2; test: Antiviral activity against HIV2 ROD infected in human MT4 cells assessed as inhibition of virus-induced cytopathic effect by MTT assay; assay type: functional, organism-based; summary of the method: as §2
CEM-SS = test: (§3) Cytotoxicity against human CEM-SS cells; assay type: cell-based; settings: cem-ss
Summary of the method: (§4)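 Mock-infected CEM-SS cells, handled alongside the XTT antiviral assay. CC50 is the concentration causing death of 50% of cells.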

MT4 = test: (§5) Cytotoxicity against human MT4 cells; assay type: cell-based; settings: mt4
Summary of the method: (§6)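 Mock-infected MT-4 cells, handled alongside the MTT antiviral assay run with HIV-1 IIIB and HIV-2 ROD. CC50 is the concentration causing death of 50% of cells.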

Plasma = test: (§7) Stability in rat plasma; assay type: ADME, cell-free
Summary of the method: (§8)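 Compound incubated in reconstituted rat plasma with 1,1-diphenylethylene internal standard; remaining compound quantified by reversed-phase C18 HPLC, 8:2 acetonitrile-water, column at room temperature; half-life per replicate from regression of concentration versus time, averaged over two replicates.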

[5] = tested on: Human immunodeficiency virus 1; test: Antiviral activity against NNRTI-resistant HIV1 NL4-3 with reverse transcriptase K103N mutation infected in human CEM-SS cells assessed as inhibition of virus-induced cytopathic effect by XTT assay; assay type: functional, organism-based; settings: Human immunodeficiency virus 1, NL4-3, CEM-SS; summary of the method: as §1
[6] = tested on: Human immunodeficiency virus 1; test: Antiviral activity against NNRTI-resistant HIV1 NL4-3 with reverse transcriptase Y181C mutation infected in human CEM-SS cells assessed as inhibition of virus-induced cytopathic effect by XTT assay; assay type: functional, organism-based; settings: Human immunodeficiency virus 1, NL4-3, CEM-SS; summary of the method: as §1
[7] = as §3; assay type: cell-based; settings: CEM-SS cells; summary of the method: as §4
[8] = as §5; assay type: cell-based; settings: MT4 cells; summary of the method: as §6
[9] = as §7; assay type: ADME, cell-free; summary of the method: as §8

half-life [9] | Structure (SMILES) | IC50 [1] | EC50 [2] | EC50 [3] | EC50 [4] | CC50 (CEM-SS) | CC50 (MT4) | t1/2 (Plasma) | EC50 [5] | EC50 [6] | CC50 [7] | CC50 [8]
 | COc1c(C)cc(/C(=C\CCCc2nnc(C)o2)c2cc(C)c3oc(=O)n(C)c3c2)cc1C(=O)SC | < 1 nM | 70 nM | 180 nM | Not Active | 3000 nM | 3900 nM | 238 min | > 100000 nM | > 100000 nM |  | 
12.4 min | COC(=O)CCCC=C(c1cc(C#N)c(OC)c(C(=O)OC)c1)c1cc(C#N)c(OC)c(C(=O)OC)c1 |  | 700 nM |  | Not Active |  |  |  |  |  | 17000 nM | > 100000 nM
 | COC(=O)CCC/C=C(\c1cc(C)c(OC)c(C(=O)OC)c1)c1cc(C)c2oc(=O)n(C)c2c1 |  |  |  | Not Active |  |  |  |  |  |  | 
 | COC(=O)CCCC=C(c1cc(Br)c(OC)c(C(=O)OC)c1)c1cc(Br)c(OC)c(C(=O)OC)c1 |  | 100 nM |  | Not Active |  |  |  | 420 nM | 6100 nM |  | 
 | Cc1ccnc2c1NC(=O)c1cccnc1N2C1CC1 [NEVIRAPINE] |  |  |  |  |  |  |  | 600 nM | 800 nM |  | 
